In ChEMBL document CHEMBL4387724, “2-Pyridineformamide N(4)-ring incorporated thiosemicarbazones inhibit MCF-7 cells by inhibiting JNK pathway” (Bioorg Med Chem Lett, 2019):

Tests used:
[1] = test system: MCF7; test: Cytotoxicity against human MCF7 cells assessed as reduction in cell growth at 30 uM incubated for 72 hrs by MTT assay relative to control; type: functional; details: MCF7, 72 h, read-out: GI
[2] = test system: A-431; test: Cytotoxicity against human A431 cells assessed as reduction in cell growth at 30 uM incubated for 72 hrs by MTT assay relative to control; type: functional; details: A-431, 72 h, read-out: GI
[3] = test system: A-375; test: Cytotoxicity against human A375 cells assessed as reduction in cell growth at 100 uM incubated for 72 hrs by MTT assay relative to control; type: functional; details: A-375, 72 h, read-out: GI
Method in brief: (§1)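 Cells grown in DMEM with 10% FBS and penicillin-streptomycin at 37 °C, 5% CO2, seeded at 3000 cells/well and attached overnight. Screening series given at 1, 3, 10, 100 μM; follow-up agent at 100 nM–3 μM; both 72 h, with 0.1% DMSO vehicle. MTT (5 mg/mL stock) added for 3 h at 37 °C, formazan dissolved in DMSO, absorbance read at 570 nm. Viability expressed as % of DMSO-treated wells from replicates.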

[4] = test system: A-375; test: Cytotoxicity against human A375 cells assessed as reduction in cell growth at 30 uM incubated for 72 hrs by MTT assay relative to control; type: functional; details: A-375, 72 h, read-out: GI
[5] = test system: HeLa; test: Cytotoxicity against human HeLa cells assessed as reduction in cell growth at 10 uM incubated for 72 hrs by MTT assay relative to control; type: functional; details: read-out: GI; method in brief: as §1
[6] = test system: HeLa; test: Cytotoxicity against human HeLa cells assessed as reduction in cell growth at 100 uM incubated for 72 hrs by MTT assay relative to control; type: functional; details: read-out: GI; method in brief: as §1
[7] = test system: A-375; test: Cytotoxicity against human A375 cells assessed as reduction in cell growth at 3 uM incubated for 72 hrs by MTT assay relative to control; type: functional; details: A-375, 72 h, read-out: GI; method in brief: as §1
[8] = test system: MCF7; test: Cytotoxicity against human MCF7 cells assessed as reduction in cell growth at 10 uM incubated for 72 hrs by MTT assay relative to control; type: functional; details: MCF7, 72 h, read-out: GI; method in brief: as §1
[9] = test system: MCF7; test: Cytotoxicity against human MCF7 cells assessed as reduction in cell growth incubated for 72 hrs by MTT assay; type: functional, cell-based; details: MCF7, 72 h; method in brief: as §1
[10] = test system: HeLa; test: Cytotoxicity against human HeLa cells assessed as reduction in cell growth at 1 uM incubated for 72 hrs by MTT assay relative to control; type: functional; details: read-out: GI; method in brief: as §1
[11] = test system: MCF7; test: Cytotoxicity against human MCF7 cells assessed as reduction in cell growth at 100 uM incubated for 72 hrs by MTT assay relative to control; type: functional; details: MCF7, 72 h, read-out: GI; method in brief: as §1
[12] = test system: A-431; test: Cytotoxicity against human A431 cells assessed as reduction in cell growth at 100 uM incubated for 72 hrs by MTT assay relative to control; type: functional; details: A-431, 72 h, read-out: GI; method in brief: as §1
[13] = test system: A-375; test: Cytotoxicity against human A375 cells assessed as reduction in cell growth at 1 uM incubated for 72 hrs by MTT assay relative to control; type: functional; details: A-375, 72 h, read-out: GI; method in brief: as §1
[14] = test system: HeLa; test: Cytotoxicity against human HeLa cells assessed as reduction in cell growth incubated for 72 hrs by MTT assay; type: functional, cell-based; method in brief: as §1
[15] = test system: HeLa; test: Cytotoxicity against human HeLa cells assessed as reduction in cell growth at 30 uM incubated for 72 hrs by MTT assay relative to control; type: functional; details: read-out: GI
[16] = test system: A-375; test: Cytotoxicity against human A375 cells assessed as reduction in cell growth at 10 uM incubated for 72 hrs by MTT assay relative to control; type: functional; details: A-375, 72 h, read-out: GI; method in brief: as §1
[17] = test system: HeLa; test: Cytotoxicity against human HeLa cells assessed as reduction in cell growth at 3 uM incubated for 72 hrs by MTT assay relative to control; type: functional; details: read-out: GI; method in brief: as §1
[18] = test system: A-431; test: Cytotoxicity against human A431 cells assessed as reduction in cell growth at 3 uM incubated for 72 hrs by MTT assay relative to control; type: functional; details: A-431, 72 h, read-out: GI; method in brief: as §1
[19] = test system: A-431; test: Cytotoxicity against human A431 cells assessed as reduction in cell growth at 10 uM incubated for 72 hrs by MTT assay relative to control; type: functional; details: A-431, 72 h, read-out: GI; method in brief: as §1
[20] = test system: A-431; test: Cytotoxicity against human A431 cells assessed as reduction in cell growth incubated for 72 hrs by MTT assay; type: functional, cell-based; details: A-431, 72 h; method in brief: as §1
[21] = test system: A-431; test: Cytotoxicity against human A431 cells assessed as reduction in cell growth at 1 uM incubated for 72 hrs by MTT assay relative to control; type: functional; details: A-431, 72 h, read-out: GI; method in brief: as §1
[22] = test system: MCF7; test: Cytotoxicity against human MCF7 cells assessed as reduction in cell growth at 3 uM incubated for 72 hrs by MTT assay relative to control; type: functional; details: MCF7, 72 h, read-out: GI; method in brief: as §1
[23] = test system: A-375; test: Cytotoxicity against human A375 cells assessed as reduction in cell growth incubated for 72 hrs by MTT assay; type: functional, cell-based; details: A-375, 72 h; method in brief: as §1
[24] = test system: MCF7; test: Cytotoxicity against human MCF7 cells assessed as reduction in cell growth at 1 uM incubated for 72 hrs by MTT assay relative to control; type: functional; details: MCF7, 72 h, read-out: GI; method in brief: as §1

| Structure (SMILES) | inhibition of growth at 30 µM [1] | inhibition of growth at 30 µM [2] | inhibition of growth at 100 µM [3] | inhibition of growth at 30 µM [4] | inhibition of growth at 10 µM [5] | inhibition of growth at 100 µM [6] | inhibition of growth at 3 µM [7] | inhibition of growth at 10 µM [8] | IC50 [9] | inhibition of growth at 1 µM [10] | inhibition of growth at 100 µM [11] | inhibition of growth at 100 µM [12] | inhibition of growth at 1 µM [13] | IC50 [14] | inhibition of growth at 30 µM [15] | inhibition of growth at 10 µM [16] | inhibition of growth at 3 µM [17] | inhibition of growth at 3 µM [18] | inhibition of growth at 10 µM [19] | IC50 [20] | further results |
| --- | --- | --- | --- | --- | --- | --- | --- | --- | --- | --- | --- | --- | --- | --- | --- | --- | --- | --- | --- | --- | --- |
| Cc1cccc(/C(N)=N/NC(=S)N2CCSCC2)n1 | 38.6% | 64.5% | 77.4% | 73.1% | 67.6% | 81.6% | 60.1% | 22.5% | > 100 µM | 46.5% | 46.8% | 80.7% | 47.2% | 1.8 µM | 85.3% | 62.6% | 54.6% | 51.7% | 53.2% | 2.6 µM | inhibition of growth at 1 µM [21]: 42.8%; inhibition of growth at 3 µM [22]: 20.6%; IC50 [23]: 1.4 µM; inhibition of growth at 1 µM [24]: 7.3% |
| N/C(=N\NC(=S)N1CCOCC1)c1ccc(F)cn1 | 56.7% | 82.3% | 86.2% | 85.9% | 81.9% | 81.2% | 66.4% | 39.5% | 22.1 µM | 21.4% | 61.5% | 85.6% | 44.5% | 1.7 µM | 84.5% | 70.3% | 59.7% | 47% | 66.9% | 4 µM | inhibition of growth at 1 µM [21]: 31.8%; inhibition of growth at 3 µM [22]: 33.9%; IC50 [23]: 1.5 µM; inhibition of growth at 1 µM [24]: 12.4% |
| N/C(=N\NC(=S)N1CCN(c2ccccn2)CC1)c1ccccn1 | 65.3% | 74.9% | 86.8% | 81% | 56.1% | 85.6% | 73.7% | 46.4% | 13.7 µM | 16.7% | 68.3% | 91.9% | 70% | 8.6 µM | 78.9% | 74.4% | 24.4% | 45.8% | 69% | 4.3 µM | inhibition of growth at 1 µM [21]: 11.6%; inhibition of growth at 3 µM [22]: 37.2%; IC50 [23]: 0.7 µM; inhibition of growth at 1 µM [24]: 36% |
| Cc1cccc(/C(N)=N/NC(=S)N2CCCCCC2)n1 | 38.8% | 63.5% | 80.9% | 70.3% | 71.7% | 82.7% | 64.5% | 21.5% | 54.7 µM | 49.5% | 70.2% | 76.7% | 39.6% | 1 µM | 81.2% | 79.9% | 63.6% | 44.1% | 45.8% | 14.7 µM | inhibition of growth at 1 µM [21]: 42.8%; inhibition of growth at 3 µM [22]: 15.7%; IC50 [23]: 1.8 µM; inhibition of growth at 1 µM [24]: 6.3% |
| N/C(=N\NC(=S)N1CCOCC1)c1ccccn1 | 78.1% | 78.8% | 14% | 15% | 56.3% | 87.2% | 19.3% | 66.7% | 4.7 µM | 12.7% | 81.6% | 84.6% | 26.8% | 7.3 µM | 82.8% | 18.3% | 40% | 43.1% | 69.4% | 4.8 µM | inhibition of growth at 1 µM [21]: 29.2%; inhibition of growth at 3 µM [22]: 44.5%; IC50 [23]: 0.68 µM; inhibition of growth at 1 µM [24]: 14.7% |
| Cc1ccnc(/C(N)=N/NC(=S)N2CCCCCC2)c1 | 75.9% | 63.4% | 77% | 76.5% | 55.8% | 91.6% | 70% | 60.3% | 6.9 µM | 43.2% | 65.4% | 71% | 61.9% | 7 µM | 69.9% | 70.6% | 41.9% | 36.1% | 55.5% | 8 µM | inhibition of growth at 1 µM [21]: 36.3%; inhibition of growth at 3 µM [22]: 36.3%; IC50 [23]: 0.8 µM; inhibition of growth at 1 µM [24]: 18.2% |
| Cc1cccc(/C(N)=N/NC(=S)N2CCCCC2)n1 | 43% | 65.2% | 85.7% | 80.9% | 83.5% | 85.4% | 63.2% | 39% | 74 µM | 27% | 54% | 77.5% | 49.9% | 2 µM | 83.5% | 76.4% | 68.9% | 36.6% | 47.8% | 12.4 µM | inhibition of growth at 1 µM [21]: 35%; inhibition of growth at 3 µM [22]: 27.1%; IC50 [23]: 1 µM; inhibition of growth at 1 µM [24]: 19.5% |
| N/C(=N\NC(=S)N1CCSCC1)c1ccccn1 | 72.6% | 81.3% | 87.8% | 86% | 54.5% | 88.7% | 80% | 54.3% | 8.8 µM | 25.1% | 72.4% | 80.8% | 34% | 7.8 µM | 80.6% | 83.9% | 39.7% | 37.2% | 61.4% | 6.7 µM | inhibition of growth at 1 µM [21]: 31.7%; inhibition of growth at 3 µM [22]: 29%; IC50 [23]: 0.76 µM; inhibition of growth at 1 µM [24]: 16.3% |
| Cc1ccnc(/C(N)=N/NC(=S)N2CCSCC2)c1 | 74.2% | 75.3% | 89.9% | 84.9% | 39.2% | 91.6% | 67.2% | 62.5% | 6.9 µM | 41.1% | 76.8% | 79.6% | 47.7% | 15.5 µM | 78.3% | 74.5% | 40.4% | 34.7% | 60% | 7.2 µM | inhibition of growth at 1 µM [21]: 34.6%; inhibition of growth at 3 µM [22]: 33.8%; IC50 [23]: 1.2 µM; inhibition of growth at 1 µM [24]: 3.89% |
